≈ marks a conversion by molar mass, not a printed value. Calls of active or inactive are those of the source. No cut-off for these calls is given here.
Columns and labels:
Aspergillus fumigatus [1] = assay: Antifungal activity against Aspergillus fumigatus 231 after 48 hrs by broth microdilution method; assay type: functional; settings: Aspergillus fumigatus, 231, 48 h
Summary of the method: (§1)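 Broth microdilution in RPMI 1640 with glutamine, fluconazole as reference. For yeasts, MIC is ≥80% growth reduction (IC80) versus control. For filamentous fungi, the value is expressed as IC50. Readings at 24 and 48 h.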

Enterococcus sp. = assay: Antibacterial activity against Enterococcus sp. J 14365/08 at 500 micromol/L after 24 to 48 hrs by broth microdilution method; assay type: functional, organism-based
Summary of the method: (§2)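 Broth microdilution in Mueller–Hinton broth, compounds dissolved in DMSO, tested over a dilution series from 500 downward. MIC taken as ≥95% growth reduction (IC95) versus drug-free control. Benzylpenicillin comparator. Readings at 24 and 48 h.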

Candida albicans [2] = assay: Antifungal activity against Candida albicans ATCC 44859 after 48 hrs by broth microdilution method; assay type: functional; settings: ATCC 44859, 48 h; summary of the method: as §1
Pichia kudriavzevii [3] = assay: Antifungal activity against Candida krusei E28 after 24 hrs by broth microdilution method; assay type: functional; settings: E28, 24 h; summary of the method: as §1
[4] = system: Mycobacterium tuberculosis; assay: Antimycobacterial activity against Mycobacterium tuberculosis H37Rv My 331/88 after 21 days; assay type: functional; settings: H37Rv My 331/88, 504 h
Summary of the method: (§3)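 Micromethod MIC in Šula's semisynthetic medium at 37 °C. Compounds added in DMSO at 1000 down to 0.032 µmol/L. Isoniazid standard in sterile water at 0.5–250 µmol/L. Inocula: H37Rv 10^3, M. avium 10^5, M. kansasii 10^4. Read at 14 and 21 d, plus 7 d for M. kansasii.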

Klebsiella pneumoniae [5] = assay: Antibacterial activity against ESBL-positive Klebsiella pneumoniae J 14368/08 at 500 micromol/L after 24 to 48 hrs by broth microdilution method; assay type: functional, organism-based; summary of the method: as §2
Mycobacterium kansasii [6] = assay: Antimycobacterial activity against Mycobacterium kansasii My 235/80 after 7 days; assay type: functional; settings: My 235/80, 168 h; summary of the method: as §3
[7] = system: Trichophyton mentagrophytes; assay: Antifungal activity against Trichophyton mentagrophytes 445 after 120 hrs by broth microdilution method; assay type: functional; settings: Trichophyton mentagrophytes, 445, 120 h
Summary of the method: (§4)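 Filamentous dermatophyte tested by broth microdilution in RPMI 1640 with glutamine, fluconazole as reference. Value expressed as IC50 relative to growth control. Read at 72 and 120 h.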

Trichosporon asahii [8] = assay: Antifungal activity against Trichosporon asahii 1188 after 24 hrs by broth microdilution method; assay type: functional; settings: Trichosporon asahii, 1188, 24 h; summary of the method: as §1
[9] = system: Staphylococcus epidermidis; assay: Antibacterial activity against Staphylococcus epidermidis H 6966/08 after 24 hrs by broth microdilution method; assay type: functional; settings: H 6966/08, 24 h; summary of the method: as §2
Mycobacterium kansasii [10] = assay: Antimycobacterial activity against Mycobacterium kansasii 6509/96 after 14 days; assay type: functional; settings: 6509/96, 336 h; summary of the method: as §3
Pseudomonas aeruginosa = assay: Antibacterial activity against Pseudomonas aeruginosa CCM 1961 at 500 micromol/L after 24 to 48 hrs by broth microdilution method; assay type: functional, organism-based; summary of the method: as §2
[11] = system: Trichophyton mentagrophytes; assay: Antifungal activity against Trichophyton mentagrophytes 445 after 72 hrs by broth microdilution method; assay type: functional; settings: Trichophyton mentagrophytes, 445, 72 h; summary of the method: as §4
Mycobacterium kansasii [12] = assay: Antimycobacterial activity against Mycobacterium kansasii 6509/96 after 7 days; assay type: functional; settings: 6509/96, 168 h; summary of the method: as §3
Staphylococcus aureus [13] = assay: Antibacterial activity against methicillin-resistant Staphylococcus aureus H 5996/08 after 24 hrs by broth microdilution method; assay type: functional; settings: H 5996/08, 24 h; summary of the method: as §2
Candida albicans [14] = assay: Antifungal activity against Candida albicans ATCC 44859 after 24 hrs by broth microdilution method; assay type: functional; settings: ATCC 44859, 24 h; summary of the method: as §1
Mycobacterium avium [15] = assay: Antimycobacterial activity against isoniazid, rifampicin, ethambutol and ofloxacin-resistant Mycobacterium avium My 330/88 after 21 days; assay type: functional; settings: My 330/88, 504 h; summary of the method: as §3
Lichtheimia corymbifera [16] = assay: Antifungal activity against Absidia corymbifera 272 after 48 hrs by broth microdilution method; assay type: functional; settings: Lichtheimia corymbifera, 272, 48 h; summary of the method: as §1
Staphylococcus aureus [17] = assay: Antibacterial activity against Staphylococcus aureus CCM 4516/08 after 24 hrs by broth microdilution method; assay type: functional; settings: CCM 4516/08, 24 h; summary of the method: as §2
Staphylococcus aureus [18] = assay: Antibacterial activity against methicillin-resistant Staphylococcus aureus H 5996/08 after 48 hrs by broth microdilution method; assay type: functional; settings: H 5996/08, 48 h; summary of the method: as §2
Aspergillus fumigatus [19] = assay: Antifungal activity against Aspergillus fumigatus 231 after 24 hrs by broth microdilution method; assay type: functional; settings: Aspergillus fumigatus, 231, 24 h; summary of the method: as §1
[20] = system: Staphylococcus epidermidis; assay: Antibacterial activity against Staphylococcus epidermidis H 6966/08 after 48 hrs by broth microdilution method; assay type: functional; settings: H 6966/08, 48 h; summary of the method: as §2
Mycobacterium kansasii [21] = assay: Antimycobacterial activity against Mycobacterium kansasii My 235/80 after 14 days; assay type: functional; settings: My 235/80, 336 h; summary of the method: as §3
Lichtheimia corymbifera [22] = assay: Antifungal activity against Absidia corymbifera 272 after 24 hrs by broth microdilution method; assay type: functional; settings: Lichtheimia corymbifera, 272, 24 h; summary of the method: as §1
Pichia kudriavzevii [23] = assay: Antifungal activity against Candida krusei E28 after 48 hrs by broth microdilution method; assay type: functional; settings: E28, 48 h; summary of the method: as §1
HepG2 = assay: Cytotoxicity against human HepG2 cells after 24 hrs by CellTiter assay; assay type: cell-based; settings: HepG2, 24 h
Summary of the method: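 HepG2 cells (passage 27–33) in MEM with 10% FBS, L-glutamine and NEAA, seeded at 1×10^4 per well. Treated next day with compounds at 0.1–100 µM (or 0.1–25 µmol/L), triplicates, <1% DMSO, for 24 h at 37 °C, 5% CO2. MTS reagent added for 2 h, absorbance read at 490 nm. IC50 taken against untreated (100%) and 10% DMSO (0%) controls.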

Staphylococcus aureus [24] = assay: Antibacterial activity against Staphylococcus aureus CCM 4516/08 after 48 hrs by broth microdilution method; assay type: functional; settings: CCM 4516/08, 48 h; summary of the method: as §2
Escherichia coli = assay: Antibacterial activity against Escherichia coli CCM 4517 at 500 micromol/L after 24 to 48 hrs by broth microdilution method; assay type: functional, organism-based; summary of the method: as §2
[25] = system: Mycobacterium tuberculosis; assay: Antimycobacterial activity against Mycobacterium tuberculosis H37Rv My 331/88 after 14 days; assay type: functional; settings: H37Rv My 331/88, 336 h; summary of the method: as §3
Trichosporon asahii [26] = assay: Antifungal activity against Trichosporon asahii 1188 after 48 hrs by broth microdilution method; assay type: functional; settings: Trichosporon asahii, 1188, 48 h; summary of the method: as §1
Candida tropicalis = assay: Antifungal activity against Candida tropicalis 156 at 500 micromol/L after 24 to 48 hrs by broth microdilution method; assay type: functional, organism-based; summary of the method: as §1
Mycobacterium avium [27] = assay: Antimycobacterial activity against isoniazid, rifampicin, ethambutol and ofloxacin-resistant Mycobacterium avium My 330/88 after 14 days; assay type: functional; settings: My 330/88, 336 h; summary of the method: as §3
Klebsiella pneumoniae [28] = assay: Antibacterial activity against Klebsiella pneumoniae D 11750/08 at 500 micromol/L after 24 to 48 hrs by broth microdilution method; assay type: functional, organism-based; summary of the method: as §2
Mycobacterium kansasii [29] = assay: Antimycobacterial activity against Mycobacterium kansasii 6509/96 after 21 days; assay type: functional; settings: 6509/96, 504 h; summary of the method: as §3
Mycobacterium kansasii [30] = assay: Antimycobacterial activity against Mycobacterium kansasii My 235/80 after 21 days; assay type: functional; settings: My 235/80, 504 h; summary of the method: as §3
Nakaseomyces glabratus = assay: Antifungal activity against Candida glabrata 20/I at 500 micromol/L after 24 to 48 hrs by broth microdilution method; assay type: functional, organism-based; summary of the method: as §1

Structure (SMILES)	MIC50 (Aspergillus fumigatus [1])	Activity (Enterococcus sp.)	MIC80 (Candida albicans [2])	MIC80 (Pichia kudriavzevii [3])	MIC [4]	Activity (Klebsiella pneumoniae [5])	MIC (Mycobacterium kansasii [6])	MIC50 [7]	MIC80 (Trichosporon asahii [8])	MIC95 [9]	MIC (Mycobacterium kansasii [10])	Activity (Pseudomonas aeruginosa)	MIC50 [11]	MIC (Mycobacterium kansasii [12])	MIC95 (Staphylococcus aureus [13])	MIC80 (Candida albicans [14])	MIC (Mycobacterium avium [15])	MIC50 (Lichtheimia corymbifera [16])	MIC95 (Staphylococcus aureus [17])	MIC95 (Staphylococcus aureus [18])	other results
CCOP(=O)(OCC)Oc1ccc(Cl)cc1C(=O)Nc1cccc(Cl)c1	> 500 µM	inactive	> 500 µM	> 500 µM	4 µM (≈ 1.67 µg/mL)	inactive	8 µM (≈ 3.35 µg/mL)	> 500 µM	> 500 µM	125 µM (≈ 52.3 µg/mL)	16 µM (≈ 6.69 µg/mL)	inactive	> 500 µM	8 µM (≈ 3.35 µg/mL)	500 µM (≈ 209 µg/mL)	> 500 µM	16 µM (≈ 6.69 µg/mL)	> 500 µM	500 µM (≈ 209 µg/mL)	500 µM (≈ 209 µg/mL)	MIC50 (Aspergillus fumigatus [19]): > 500 µM; MIC95 [20]: 125 µM (≈ 52.3 µg/mL); MIC (Mycobacterium kansasii [21]): 8 µM (≈ 3.35 µg/mL); MIC50 (Lichtheimia corymbifera [22]): > 500 µM; MIC80 (Pichia kudriavzevii [23]): > 500 µM; IC50 (HepG2): 2.68 µM; MIC95 (Staphylococcus aureus [24]): 500 µM (≈ 209 µg/mL); Activity (Escherichia coli): inactive; MIC [25]: 4 µM (≈ 1.67 µg/mL); MIC80 (Trichosporon asahii [26]): > 500 µM; Activity (Candida tropicalis): inactive; MIC (Mycobacterium avium [27]): 16 µM (≈ 6.69 µg/mL); Activity (Klebsiella pneumoniae [28]): inactive; MIC (Mycobacterium kansasii [29]): 16 µM (≈ 6.69 µg/mL); MIC (Mycobacterium kansasii [30]): 8 µM (≈ 3.35 µg/mL); Activity (Nakaseomyces glabratus): inactive
CCOP(=O)(OCC)Oc1ccc(Br)cc1C(=O)Nc1ccc(F)cc1	> 500 µM	inactive	> 500 µM	> 500 µM	8 µM (≈ 3.57 µg/mL)	inactive	8 µM (≈ 3.57 µg/mL)	500 µM (≈ 223 µg/mL)	> 500 µM	> 500 µM	8 µM (≈ 3.57 µg/mL)	inactive	500 µM (≈ 223 µg/mL)	8 µM (≈ 3.57 µg/mL)	500 µM (≈ 223 µg/mL)	> 500 µM	32 µM (≈ 14.3 µg/mL)	> 500 µM	> 500 µM	500 µM (≈ 223 µg/mL)	MIC50 (Aspergillus fumigatus [19]): > 500 µM; MIC95 [20]: > 500 µM; MIC (Mycobacterium kansasii [21]): 16 µM (≈ 7.14 µg/mL); MIC50 (Lichtheimia corymbifera [22]): > 500 µM; MIC80 (Pichia kudriavzevii [23]): > 500 µM; IC50 (HepG2): 7.4 µM; MIC95 (Staphylococcus aureus [24]): > 500 µM; Activity (Escherichia coli): inactive; MIC [25]: 8 µM (≈ 3.57 µg/mL); MIC80 (Trichosporon asahii [26]): > 500 µM; Activity (Candida tropicalis): inactive; MIC (Mycobacterium avium [27]): 32 µM (≈ 14.3 µg/mL); Activity (Klebsiella pneumoniae [28]): inactive; MIC (Mycobacterium kansasii [29]): 16 µM (≈ 7.14 µg/mL); MIC (Mycobacterium kansasii [30]): 16 µM (≈ 7.14 µg/mL); Activity (Nakaseomyces glabratus): inactive
CCOP(=O)(OCC)Oc1ccc(Cl)cc1C(=O)Nc1ccc(F)cc1	> 500 µM	inactive	> 500 µM	> 500 µM	16 µM (≈ 6.43 µg/mL)	inactive	32 µM (≈ 12.9 µg/mL)	> 500 µM	> 500 µM	> 500 µM	32 µM (≈ 12.9 µg/mL)	inactive	> 500 µM	16 µM (≈ 6.43 µg/mL)	> 500 µM	> 500 µM	62.5 µM (≈ 25.1 µg/mL)	> 500 µM	250 µM (≈ 100 µg/mL)	> 500 µM	MIC50 (Aspergillus fumigatus [19]): > 500 µM; MIC95 [20]: > 500 µM; MIC (Mycobacterium kansasii [21]): 32 µM (≈ 12.9 µg/mL); MIC50 (Lichtheimia corymbifera [22]): > 500 µM; MIC80 (Pichia kudriavzevii [23]): > 500 µM; IC50 (HepG2): 31.4 µM; MIC95 (Staphylococcus aureus [24]): 500 µM (≈ 201 µg/mL); Activity (Escherichia coli): inactive; MIC [25]: 8 µM (≈ 3.21 µg/mL); MIC80 (Trichosporon asahii [26]): > 500 µM; Activity (Candida tropicalis): inactive; MIC (Mycobacterium avium [27]): 62.5 µM (≈ 25.1 µg/mL); Activity (Klebsiella pneumoniae [28]): inactive; MIC (Mycobacterium kansasii [29]): 32 µM (≈ 12.9 µg/mL); MIC (Mycobacterium kansasii [30]): 32 µM (≈ 12.9 µg/mL); Activity (Nakaseomyces glabratus): inactive
